Measurements reported in ChEMBL document CHEMBL5705888, “Substrate specificity and inhibitors of LRRK2, a protein kinase mutated in Parkinson's disease” (Biochem J, 2009).
Calls of active or inactive are those of the source. The rule behind the calls is not given here.

Key:
[1] = target: Ribosomal protein S6 kinase alpha-1 (Homo sapiens) (UniProt Q15418); assay: Inhibition of RSK1 (unknown origin) at 10 uM incubated for 30 mins in presence of [gamma-33P]ATP by multidrop micro reagent based assay relative to control
In short: (§1)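 Single-concentration screen across a panel of 85 protein kinases. Activity is expressed as a percentage of control incubations run without inhibitor.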

[2] = target: Serine/threonine-protein kinase N2 (Homo sapiens) (UniProt Q16513); assay: Inhibition of PRK2 (unknown origin) at 10 uM incubated for 30 mins in presence of [gamma-33P]ATP by multidrop micro reagent based assay relative to control; in short: as §1
[3] = target: Ribosomal protein S6 kinase alpha-5 (Homo sapiens) (UniProt O75582); assay: Inhibition of MSK1 (unknown origin) at 10 uM incubated for 30 mins in presence of [gamma-33P]ATP by multidrop micro reagent based assay relative to control; in short: as §1
[4] = target: MAP kinase-interacting serine/threonine-protein kinase 1 (Homo sapiens) (UniProt Q9BUB5); assay: Inhibition of MNK1 (unknown origin) at 10 uM incubated for 30 mins in presence of [gamma-33P]ATP by multidrop micro reagent based assay relative to control; in short: as §1
[5] = target: Serine/threonine-protein kinase 26 (Homo sapiens) (UniProt Q9P289); assay: Inhibition of MST4 (unknown origin) at 10 uM incubated for 30 mins in presence of [gamma-33P]ATP by multidrop micro reagent based assay relative to control; in short: as §1
[6] = target: Insulin receptor (Homo sapiens) (UniProt P06213); assay: Inhibition of His-tagged IR (unknown origin) at 10 uM incubated for 30 mins in presence of [gamma-33P]ATP by multidrop micro reagent based assay relative to control
[7] = target: MAP/microtubule affinity-regulating kinase 3 (Homo sapiens) (UniProt P27448); assay: Inhibition of MARK3 (unknown origin) at 10 uM incubated for 30 mins in presence of [gamma-33P]ATP by multidrop micro reagent based assay relative to control; values are per cent of control
[8] = target: Protein kinase C alpha type (Homo sapiens) (UniProt P17252); assay: Inhibition of PKCalpha (unknown origin) at 10 uM incubated for 30 mins in presence of [gamma-33P]ATP by multidrop micro reagent based assay relative to control; values are per cent of control
[9] = target: Leucine-rich repeat serine/threonine-protein kinase 2 (Homo sapiens, UniProt Q5S007); assay: Inhibition of LRRK2 in human HEK293 cells assessed as inhibition of ERM phosphorylation at 10 uM incubated for 1 hr using LRRKtide as substrate in presence of sunitinib by immunoblot analysis; assay type: cell-based
In short: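 SDS lysates were run on 4–12% gels and immunoblotted for ERM phosphorylation with pan-phospho-ERM antibody (1 μg/ml, with 10 μg/ml LRRKtide in blocking milk/TBST).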

[10] = target: Leucine-rich repeat serine/threonine-protein kinase 2 (Mus musculus) (UniProt Q5S006); assay: Inhibition of LRRK2 in mouse Swiss-3T3 cells at 10 uM using Nictide as substrate by immunoblot analysis; assay type: cell-based
[11] = target: Serine/threonine-protein kinase pim-2 (Homo sapiens) (UniProt Q9P1W9); assay: Inhibition of PIM2 (unknown origin) at 1 uM incubated for 30 mins in presence of [gamma-33P]ATP by multidrop micro reagent based assay relative to control; values are per cent of control
[12] = target: T1, Mitogen-activated protein kinase kinase kinase kinase 2 (Homo sapiens) (UniProt Q12851); assay: Inhibition of GCK (unknown origin) at 0.1 uM incubated for 30 mins in presence of [gamma-33P]ATP by multidrop micro reagent based assay relative to control
T1 sequence (whole entry): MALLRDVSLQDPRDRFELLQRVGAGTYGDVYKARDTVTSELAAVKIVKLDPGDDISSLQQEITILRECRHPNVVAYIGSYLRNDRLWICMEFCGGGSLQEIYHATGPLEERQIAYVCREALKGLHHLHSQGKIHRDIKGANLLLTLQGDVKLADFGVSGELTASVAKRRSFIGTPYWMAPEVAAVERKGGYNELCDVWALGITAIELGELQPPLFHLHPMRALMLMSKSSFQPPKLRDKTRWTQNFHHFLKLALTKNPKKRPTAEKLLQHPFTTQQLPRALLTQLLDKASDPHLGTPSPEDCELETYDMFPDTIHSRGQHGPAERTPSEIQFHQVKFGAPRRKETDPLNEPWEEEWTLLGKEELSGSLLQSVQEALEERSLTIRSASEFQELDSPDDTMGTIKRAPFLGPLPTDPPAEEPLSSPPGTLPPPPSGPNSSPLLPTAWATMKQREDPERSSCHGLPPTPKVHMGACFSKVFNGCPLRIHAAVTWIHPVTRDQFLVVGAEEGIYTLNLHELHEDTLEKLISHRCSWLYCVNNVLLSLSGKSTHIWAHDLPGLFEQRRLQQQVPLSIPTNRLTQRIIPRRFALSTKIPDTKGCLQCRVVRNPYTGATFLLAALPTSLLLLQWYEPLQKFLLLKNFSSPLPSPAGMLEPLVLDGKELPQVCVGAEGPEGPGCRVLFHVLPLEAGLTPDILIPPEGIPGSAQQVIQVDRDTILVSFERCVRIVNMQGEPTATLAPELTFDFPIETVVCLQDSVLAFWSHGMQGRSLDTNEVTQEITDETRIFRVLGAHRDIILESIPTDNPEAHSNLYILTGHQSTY

[13] = target: Leucine-rich repeat serine/threonine-protein kinase 2 (Mus musculus) (UniProt Q5S006); assay: Inhibition of LRRK2 in mouse Swiss-3T3 cells at 0.3 uM using Nictide as substrate by immunoblot analysis; assay type: cell-based

Chain of Leucine-rich repeat serine/threonine-protein kinase 2 (Mus musculus) (Q5S006 whole entry): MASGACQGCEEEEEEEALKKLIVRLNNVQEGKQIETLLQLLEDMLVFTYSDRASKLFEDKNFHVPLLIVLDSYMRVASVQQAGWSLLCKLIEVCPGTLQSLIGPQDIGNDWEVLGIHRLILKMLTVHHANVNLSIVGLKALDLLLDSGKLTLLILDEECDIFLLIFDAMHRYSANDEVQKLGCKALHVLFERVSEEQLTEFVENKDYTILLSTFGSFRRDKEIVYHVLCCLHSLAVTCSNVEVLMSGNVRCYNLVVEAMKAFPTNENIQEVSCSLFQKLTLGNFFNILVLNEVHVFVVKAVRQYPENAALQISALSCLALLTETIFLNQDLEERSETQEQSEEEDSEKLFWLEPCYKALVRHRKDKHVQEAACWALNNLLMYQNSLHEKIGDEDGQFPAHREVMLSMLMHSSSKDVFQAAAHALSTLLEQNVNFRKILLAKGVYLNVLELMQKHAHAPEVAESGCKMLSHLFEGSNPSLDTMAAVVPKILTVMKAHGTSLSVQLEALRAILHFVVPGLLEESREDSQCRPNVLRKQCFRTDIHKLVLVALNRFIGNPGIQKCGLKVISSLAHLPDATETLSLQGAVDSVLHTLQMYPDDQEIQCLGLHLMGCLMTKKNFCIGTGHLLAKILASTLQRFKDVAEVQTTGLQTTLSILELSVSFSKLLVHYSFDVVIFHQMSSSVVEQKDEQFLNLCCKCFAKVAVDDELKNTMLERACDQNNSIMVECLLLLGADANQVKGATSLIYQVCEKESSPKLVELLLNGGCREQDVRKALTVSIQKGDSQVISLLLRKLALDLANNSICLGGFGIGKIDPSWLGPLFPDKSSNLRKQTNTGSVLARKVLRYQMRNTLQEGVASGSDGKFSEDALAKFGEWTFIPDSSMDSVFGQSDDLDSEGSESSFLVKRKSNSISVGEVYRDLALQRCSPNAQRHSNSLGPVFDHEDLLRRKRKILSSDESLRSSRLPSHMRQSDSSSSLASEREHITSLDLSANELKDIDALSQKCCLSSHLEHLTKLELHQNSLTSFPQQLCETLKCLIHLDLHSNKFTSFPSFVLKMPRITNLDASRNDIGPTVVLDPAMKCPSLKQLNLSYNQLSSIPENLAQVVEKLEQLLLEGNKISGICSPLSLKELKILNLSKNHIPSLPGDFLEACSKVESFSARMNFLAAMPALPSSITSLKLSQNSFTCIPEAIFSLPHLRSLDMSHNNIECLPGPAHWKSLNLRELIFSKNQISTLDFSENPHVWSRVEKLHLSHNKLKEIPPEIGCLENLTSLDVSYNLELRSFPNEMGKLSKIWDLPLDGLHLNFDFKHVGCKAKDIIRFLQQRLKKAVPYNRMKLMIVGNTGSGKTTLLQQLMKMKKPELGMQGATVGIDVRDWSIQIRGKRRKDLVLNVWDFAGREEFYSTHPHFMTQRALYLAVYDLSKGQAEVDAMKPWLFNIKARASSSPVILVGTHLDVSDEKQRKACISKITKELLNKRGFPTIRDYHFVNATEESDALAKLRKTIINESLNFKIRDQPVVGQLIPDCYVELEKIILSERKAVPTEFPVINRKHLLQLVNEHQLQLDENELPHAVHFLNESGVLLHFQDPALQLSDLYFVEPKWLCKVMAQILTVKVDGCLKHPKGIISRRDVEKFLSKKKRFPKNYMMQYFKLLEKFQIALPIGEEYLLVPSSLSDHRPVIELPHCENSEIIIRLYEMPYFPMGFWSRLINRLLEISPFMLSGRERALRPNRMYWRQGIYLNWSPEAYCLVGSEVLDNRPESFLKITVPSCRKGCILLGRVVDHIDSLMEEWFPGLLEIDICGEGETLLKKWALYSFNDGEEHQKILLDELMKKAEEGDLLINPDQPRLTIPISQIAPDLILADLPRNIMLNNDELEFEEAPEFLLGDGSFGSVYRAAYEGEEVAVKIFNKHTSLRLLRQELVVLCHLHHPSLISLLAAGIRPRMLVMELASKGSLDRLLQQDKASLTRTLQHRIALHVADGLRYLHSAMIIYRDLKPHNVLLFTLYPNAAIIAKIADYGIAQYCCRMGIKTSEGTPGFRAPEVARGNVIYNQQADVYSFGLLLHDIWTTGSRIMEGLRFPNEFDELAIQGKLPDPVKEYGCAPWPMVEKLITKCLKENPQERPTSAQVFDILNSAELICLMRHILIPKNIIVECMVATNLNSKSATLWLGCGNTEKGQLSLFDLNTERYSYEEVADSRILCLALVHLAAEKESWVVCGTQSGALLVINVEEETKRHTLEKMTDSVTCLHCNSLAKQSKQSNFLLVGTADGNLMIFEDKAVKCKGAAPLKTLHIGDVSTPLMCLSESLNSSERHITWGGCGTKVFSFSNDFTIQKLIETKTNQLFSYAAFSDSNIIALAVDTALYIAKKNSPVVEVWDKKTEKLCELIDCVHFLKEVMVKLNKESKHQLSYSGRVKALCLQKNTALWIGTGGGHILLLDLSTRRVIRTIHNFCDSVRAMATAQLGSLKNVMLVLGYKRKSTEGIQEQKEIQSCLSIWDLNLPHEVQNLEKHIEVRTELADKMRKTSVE
Chain of Insulin receptor (Homo sapiens) (P06213 28-758 limits assumed): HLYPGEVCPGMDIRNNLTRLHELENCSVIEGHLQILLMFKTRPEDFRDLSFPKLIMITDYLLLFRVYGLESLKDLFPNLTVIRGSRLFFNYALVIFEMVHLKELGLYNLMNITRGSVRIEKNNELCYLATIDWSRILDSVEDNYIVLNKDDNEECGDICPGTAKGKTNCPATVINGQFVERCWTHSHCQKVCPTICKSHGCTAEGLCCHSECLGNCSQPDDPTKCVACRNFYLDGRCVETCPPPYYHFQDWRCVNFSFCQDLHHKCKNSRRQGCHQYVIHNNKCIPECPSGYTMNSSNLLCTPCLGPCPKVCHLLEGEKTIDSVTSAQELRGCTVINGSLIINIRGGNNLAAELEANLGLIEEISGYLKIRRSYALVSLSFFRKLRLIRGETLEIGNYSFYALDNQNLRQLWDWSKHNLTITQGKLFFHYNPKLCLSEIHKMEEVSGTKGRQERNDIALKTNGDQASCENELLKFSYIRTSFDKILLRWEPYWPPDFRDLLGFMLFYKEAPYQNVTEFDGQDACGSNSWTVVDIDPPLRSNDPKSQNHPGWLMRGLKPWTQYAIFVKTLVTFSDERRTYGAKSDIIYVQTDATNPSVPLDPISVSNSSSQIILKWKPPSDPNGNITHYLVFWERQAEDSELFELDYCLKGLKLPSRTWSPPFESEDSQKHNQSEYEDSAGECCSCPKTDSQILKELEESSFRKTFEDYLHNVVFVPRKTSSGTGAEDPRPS
Chain of Insulin receptor (Homo sapiens) (P06213 763-1382 limits assumed): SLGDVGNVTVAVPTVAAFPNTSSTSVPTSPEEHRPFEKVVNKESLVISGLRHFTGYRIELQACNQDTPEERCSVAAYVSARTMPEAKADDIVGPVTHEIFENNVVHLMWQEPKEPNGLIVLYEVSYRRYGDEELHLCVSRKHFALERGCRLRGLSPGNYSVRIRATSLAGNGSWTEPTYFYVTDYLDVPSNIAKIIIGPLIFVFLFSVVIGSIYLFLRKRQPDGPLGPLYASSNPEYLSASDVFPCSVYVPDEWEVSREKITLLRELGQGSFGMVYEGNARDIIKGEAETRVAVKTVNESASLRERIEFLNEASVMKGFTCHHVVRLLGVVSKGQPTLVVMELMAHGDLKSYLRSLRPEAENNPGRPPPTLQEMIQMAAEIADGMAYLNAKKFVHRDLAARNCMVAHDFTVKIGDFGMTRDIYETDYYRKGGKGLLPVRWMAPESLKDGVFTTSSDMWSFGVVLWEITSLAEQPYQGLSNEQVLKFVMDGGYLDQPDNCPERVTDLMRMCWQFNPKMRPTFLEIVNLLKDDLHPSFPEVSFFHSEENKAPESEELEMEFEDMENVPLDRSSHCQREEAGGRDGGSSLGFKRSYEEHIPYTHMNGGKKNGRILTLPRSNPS
Chain of Serine/threonine-protein kinase 26 (Homo sapiens) (Q9P289 2-416 limits assumed): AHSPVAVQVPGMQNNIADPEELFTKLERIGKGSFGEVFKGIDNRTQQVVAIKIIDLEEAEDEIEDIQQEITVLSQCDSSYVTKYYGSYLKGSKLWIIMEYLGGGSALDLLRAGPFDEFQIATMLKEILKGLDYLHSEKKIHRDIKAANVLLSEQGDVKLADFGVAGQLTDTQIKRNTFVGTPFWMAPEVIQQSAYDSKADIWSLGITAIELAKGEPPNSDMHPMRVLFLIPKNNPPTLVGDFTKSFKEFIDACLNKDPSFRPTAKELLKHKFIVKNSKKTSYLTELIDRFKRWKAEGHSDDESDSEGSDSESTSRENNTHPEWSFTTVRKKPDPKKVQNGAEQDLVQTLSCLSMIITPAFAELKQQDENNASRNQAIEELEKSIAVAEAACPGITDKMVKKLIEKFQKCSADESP

## C[C@@H](N)[C@H]1CC[C@H](C(=O)Nc2ccncc2)CC1
[1]
  inhibition: 26%
[2]
  inhibition: 7%
[3]
  inhibition: 41%
[4]
  inhibition: 20%
[5]
  inhibition: 67%
[6]
  inhibition: 113%
[7]
  residual activity: 105%
[8]
  residual activity: 52%

## CC1=C(C(=O)Nc2cc3cn[nH]c3cc2F)C(c2ccc(C(F)(F)F)cc2)CC(=O)N1 (stereo not drawn)
[9]
  inhibition: inactive
[10]
  inhibition: inactive
[11]
  residual activity: 106%

## CCN(CC)CCNC(=O)c1c(C)[nH]c(/C=C2\C(=O)Nc3ccc(F)cc32)c1C
[12]
  inhibition: 45%
[13]
  inhibition: Active
